Assay results taken from article PMC5351328 (Clinical and Translational Science, 2016).

System: I-FABP, flagellin, LBP, sCD14
Format: in vivo, human
Conditions: within each group
Outline: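 Participants with mild or moderate hepatic impairment and matched normal-function controls received a single-tablet 150 mg oral test compound, dosed over 14 days. I-FABP, flagellin, LBP and sCD14 were quantified by ELISA, following kit instructions, in plasma from Day 1 (predose), Day 7 and Day 14. Results were summarised by day as medians, IQR and change from baseline, using Wilcoxon tests.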

CCCCOCCOc1ccc(-c2ccc3c(c2)/C=C(/C(=O)Nc2ccc([S@@+]([O-])Cc4cncn4CCC)cc2)CCCN3CC(C)C)cc1 [cenicriviroc]
I-FABP change during treatment: None of these markers changed significantly
LBP change during treatment: None of these markers changed significantly
flagellin change during treatment: None of these markers changed significantly
sCD14 change during treatment: None of these markers changed significantly
